# Screening data as filed in PubChem BioAssay.
# SENP8 block-1 = SENP8 protease inhibitors, primary screen, biochemical, luminescence. purified SENP8, Z-RLRGG-aminoluciferin cleavage. actives 1.2% (n = 330,000). Sentrin-specific protease 8 (Homo sapiens), Q96LD8. AID 2540, 2010. inhibition, % at 10 µM; in the data active means inhibition above about 50%
# SENP6 inh = SENP6 protease inhibitors, primary screen, biochemical, luminescence, uHTS | actives 1.8% (n = 330,000) | inhibition, % at 10 µM | Recombinant SENP6 catalytic domain, aminoluciferin luminescence | Sentrin-specific protease 6 (Homo sapiens), Q9GZR1;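 active means inhibition above about 50% at the single tested dose, limit read from the data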;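 further: plate controls were DMSO wells with enzyme for no effect and DMSO wells lacking enzyme for full effect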
# SENP7 inh = SENP7 protease inhibitors, primary screen, biochemical, luminescence, uHTS; inhibition, % at 5 µM; AID 434973, 2010; Sentrin-specific protease 7 (Homo sapiens), Q9BQF6; actives 1.5% (n = 330,000); recombinant SENP7, Z-RLRGG-aminoluciferin luminescence, 40 min;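 active means inhibition above about 50% at the single test dose, limit read from the data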;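 further: plate controls were DMSO with enzyme for no effect and no enzyme buffer wells for full effect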
# Target sequence (Q9BQF6 706-1050 limits assumed): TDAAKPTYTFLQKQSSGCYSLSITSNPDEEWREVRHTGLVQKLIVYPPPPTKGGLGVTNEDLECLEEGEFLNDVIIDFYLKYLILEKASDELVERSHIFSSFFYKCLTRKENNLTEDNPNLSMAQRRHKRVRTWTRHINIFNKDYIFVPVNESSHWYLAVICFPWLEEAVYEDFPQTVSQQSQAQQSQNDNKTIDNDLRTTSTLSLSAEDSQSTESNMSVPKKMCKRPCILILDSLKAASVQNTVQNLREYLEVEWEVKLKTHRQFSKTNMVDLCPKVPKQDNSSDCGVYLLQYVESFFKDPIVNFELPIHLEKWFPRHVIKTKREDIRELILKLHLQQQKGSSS
# UCH37 inh = inhibitors of human UCH37 deubiquitinase, primary screen, biochemical, Ub-AMC cleavage, fluorescence | Ubiquitin carboxyl-terminal hydrolase isozyme L5 (Homo sapiens), Q9Y5K5 | purified proteasome/UCH37 | inhibition, % (concentration not given with the values) | actives 0.33% (n = 330,000) | AID 588478, 2011;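 active means mean inhibition over replicate wells above about 20%, limit read from the data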;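 further: 0% = compound-free wells with enzyme and 100% = wells lacking proteasome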
# Target sequence (Q9Y5K5 whole entry, looked up): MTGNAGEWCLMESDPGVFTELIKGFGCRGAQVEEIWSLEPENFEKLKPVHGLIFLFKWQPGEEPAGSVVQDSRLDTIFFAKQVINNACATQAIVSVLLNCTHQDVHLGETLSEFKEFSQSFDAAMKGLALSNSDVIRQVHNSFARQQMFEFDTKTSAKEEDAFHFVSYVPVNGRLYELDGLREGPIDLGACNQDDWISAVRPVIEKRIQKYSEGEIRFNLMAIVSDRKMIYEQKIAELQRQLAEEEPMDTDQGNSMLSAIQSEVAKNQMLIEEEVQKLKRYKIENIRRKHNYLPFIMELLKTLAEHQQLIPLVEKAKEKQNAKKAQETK
#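 Material: human UCH37 enzyme supplied as purified proteasome complex / Amount: 0.15 nM proteasome as dispensed / Buffer or medium: pH 7.4 Tris-HCl (50 mM) with ovalbumin, ATP-MgCl2, DTT / Times: preincubation 30 min, reaction 25 min, room temperature / Technique: AMC fluorescence from Ub-AMC cleavage, excitation 355 nm, emission 460 nm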
# SENP1 FRET inh = human SENP1 catalytic domain inhibitors, primary screen, biochemical, FRET, uHTS; actives 0.21% (n = 360,000); inhibition, % at 10 µM; Sentrin-specific protease 1 (Homo sapiens), Q9P0U3; recombinant SENP1 catalytic domain, CyPet-SUMO1-YPet FRET cleavage;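 active means inhibition at least 30% at 10 µM, raw YFP signal under a set limit, fluorescence ratio 0.5 to 1.5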;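 further: 0% = enzyme with DMSO and 100% = no enzyme wells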
#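 Test system: hSENP1 catalytic domain, recombinant; Amount: 20 pM final SENP1 enzyme; Medium: Tris pH 8 buffer plus EDTA, NaCl, BME, BSA, NP40, catalase; Schedule: 50 min enzyme reaction, room temperature, light-protected; Technique: FRET fluorescence in CFP and YFP emission channels; Controls: no-enzyme wells low, DMSO-plus-enzyme wells high control.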
# SENP8 block-2 = human SENP8 protease inhibitors, primary screen, biochemical, fluorescence, Nedd8 protein substrate, uHTS; actives 0.64% (n = 360,000); inhibition, % at 20 µM; AID 602440, 2012; Sentrin-specific protease 8 (Homo sapiens), Q96LD8; recombinant SENP8; in the data active means inhibition mostly above about 40%, no sharp cut-off; inactive means mostly below about 27%
# SENP8 confirm = SENP8 protease inhibitors, retest, confirmation, biochemical, luminescence, single concentration. shares compounds with SENP7 inh. Recombinant SENP8, Z-RLRGG-aminoluciferin luminescence, 60 min. inhibition, % at 12.5 µM. actives 40% (n = 6,200). AID 488912, 2010;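 active means mean inhibition across replicates above about 50%, limit read from the data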
# SENP6 conf = SENP6 protease inhibitors, confirmation, biochemical, luminescence, single concentration; inhibition, % at 12.5 µM; actives 58% (n = 6,200); shares compounds with SENP7 inh; recombinant SENP6, Z-RLRGG-aminoluciferin luminescence
# SENP7 confirm = SENP7 protease inhibitors, retest, confirmation, biochemical, luminescence, single concentration | shares compounds with SENP7 inh | recombinant SENP7, Z-RLRGG-aminoluciferin luminescence, 40 min | inhibition, % at 12.5 µM | actives 69% (n = 6,200) | AID 488917, 2010
# Casp3 SENP sel = caspase-3 protease inhibitors, confirmation, selectivity assay for SENP inhibitor project, biochemical, single concentration | shares compounds with SENP7 inh | purified caspase-3, Z-DEVD-aminoluciferin luminescence, 60 min | inhibition, % at 12.5 µM | actives 60% (n = 6,200);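 active means mean inhibition above about 50%, limit read from the data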;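 further: plate controls were enzyme with DMSO for no effect and wells without caspase-3 for full effect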
# Luc interf = luminescence interference (SENP counter-screen); shares compounds with SENP7 inh; Pre-incubated SENP8/Z-RLRGG-aminoluciferin, luciferase luminescence interference; inhibition, % at 12.5 µM; actives 39% (n = 6,200); AID 488919;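 active means mean inhibition above about 50% when retested at one dose, limit read from the data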;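 further: plate controls were DMSO wells with completed reaction for no effect and substrate without enzyme for full effect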
# * = called active by the depositor; i = inactive; nt = not tested or not shown. The list is not random: actives were taken first. Their share in the collection is about 2.6%.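 How the source made its calls, unless noted: active means mean inhibition above about 50% in the one-dose retest (limit read from the data); inactive means the rest.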
SMILES,SENP8 block-1,SENP6 inh,SENP7 inh,UCH37 inh,SENP1 FRET inh,SENP8 block-2,SENP8 confirm,SENP6 conf,SENP7 confirm,Casp3 SENP sel,Luc interf
CCCOc1ccc(C=NNc2cc(N3CCOCC3)ncn2)c(O)c1,nt,nt,nt,-1,nt,nt,nt,nt,nt,nt,nt
CN=c1scc(-c2ccccc2F)n1N=C(C)c1cccnc1,nt,nt,nt,7,nt,nt,nt,nt,nt,nt,nt
CC(=O)c1sc(NC(=O)c2ccc3c(c2)OCO3)nc1C,70*,80*,82*,-1,-1,-35,63*,77*,95*,88*,77*
Cc1ccc2[nH]c(-c3cccc(N)c3)cc2c1,56*,16,70*,-72,-5,-304,57*,77*,94*,32,53*
Cc1ccc(-n2nnc(-c3nccn3C)n2)cc1,86*,84*,87*,-1,1,-10,90*,90*,100*,97*,90*
O=C(Nc1nc2ccccc2s1)c1ccc(Cl)s1,67*,77*,82*,-14,3,-289,14,50,51*,41,17
COc1ccc(Cn2c(N)c(C#N)c3nc4ccccc4nc32)cc1OC,16,34,14,-61,-73,i,nt,nt,nt,nt,nt
NC(=O)c1cc2ccccc2oc1=NNC(=O)c1ccccc1,nt,nt,nt,6,nt,nt,nt,nt,nt,nt,nt
Cc1cc(NC(=O)c2ccccc2)ncc1NC(=O)c1cccs1,72*,64*,-17,3,-3,-4,76*,74*,93*,90*,80*
O=C(NC1=C(Nc2ccc(F)cc2)C(=O)c2ccccc2C1=O)c1ccc(Cl)cc1,19,63*,25,21*,1,93*,36,60*,19,8,-1
Cc1ccc(COc2cccc(C=NNC(=O)c3nnn(-c4nonc4N)c3C)c2)cc1,nt,nt,nt,-7,nt,nt,nt,nt,nt,nt,nt
NS(=O)(=O)c1ccc(NC2=CC(=O)C(=O)c3ccccc32)cc1,88*,87*,42,nt,2,50*,12,94*,84*,14,15
Cc1oc(N=Cc2ccc3c(c2)OCO3)c(C#N)c1C,nt,nt,nt,3,nt,nt,nt,nt,nt,nt,nt
O=C(Nc1ccc(S(=O)(=O)N2CCOCC2)cc1)c1ccc([N+](=O)[O-])cc1Cl,0,-6,-1,1,1,12,nt,nt,nt,nt,nt
Cc1cccc(NC(=O)c2cc3c(s2)-c2c(C)cccc2OC3)n1,40,18,86*,-291,-38,-406,4,7,6,14,11
O=C(Nc1ccc2ccccc2c1)c1cccc([N+](=O)[O-])c1,-5,-17,19,1,1,20,nt,nt,nt,nt,nt
CC(=O)Nc1ccc(N/C=C/C(=O)c2ccco2)cc1,2,11,-1,2,-18,-51,nt,nt,nt,nt,nt
Cc1ccc(-c2nc(-c3ccncc3)no2)cc1,nt,nt,nt,-1,1,14,nt,nt,nt,nt,nt
COC(=O)NN=Cc1ccc([N+](=O)[O-])o1,nt,nt,nt,12,nt,nt,nt,nt,nt,nt,nt
CCSC1=N/C(=C\c2ccc(-c3ccccc3[N+](=O)[O-])o2)C(=O)S1,13,50*,28,10,-20,6,5,4,4,6,3
CCOC(=O)COn1c(-c2cccc(Cl)c2)nc2ccc([N+](=O)[O-])cc21,87*,94*,90*,5,-1,7,81*,81*,92*,65*,69*
O=C(O)c1ccc(N/N=C/c2ccnc3ccccc23)cc1,82*,91*,92*,nt,-39,11,77*,90*,92*,69*,10
O=C(Nc1nc2ccccc2s1)c1ccc(F)cc1,85*,88*,93*,3,2,-43,2,87*,100*,86*,48
CCC(=O)N(C)CCc1cc2c(c(OC)c1C=NNC(=O)[C@H]1C[C@@H]1c1ccccc1)OCO2,nt,nt,nt,4,nt,nt,nt,nt,nt,nt,nt
COc1ccc(CCNC2CC(=O)N(CCc3ccccc3)C2=O)cc1 (centres undefined),-2,-11,0,1,3,10,nt,nt,nt,nt,nt
SMILES,SENP8 block-1,SENP6 inh,SENP7 inh,UCH37 inh,SENP1 FRET inh,SENP8 block-2,SENP8 confirm,SENP6 conf,SENP7 confirm,Casp3 SENP sel,Luc interf
Fc1ccc(-c2nnc(NC3=NCCCCC3)o2)cc1,89*,91*,98*,0,2,19,11,95*,102*,98*,75*
Cc1nc2ccccc2n1CC(=O)NN=C/C=C/c1ccccc1,nt,nt,nt,3,nt,nt,nt,nt,nt,nt,nt
c1ccc(-c2nnc(-c3ccco3)o2)cc1,16,47,44,0,0,-78,nt,nt,nt,nt,nt
Cc1ccc(O)c(C(=O)c2cnn(-c3ccccc3)c2)c1,18,53*,40,1,4,20,4,47,20,32,13
Clc1ncccc1-c1nnn(-c2ccccc2)n1,86*,91*,89*,-4,3,10,88*,90*,99*,92*,88*
Cn1cc(/C=C/C(=O)c2ccccc2)c2ccccc21,63*,69*,79*,0,-38,-252,6,74*,89*,45,43
Cc1ccc(NC(=O)Nc2nc3ccc(S(C)(=O)=O)cc3s2)cc1,-7,-18,12,-1,-1,-47,nt,nt,nt,nt,nt
O=C(CNC(=O)c1cccs1)NN=Cc1ccc(O)cc1O,nt,nt,nt,-2,nt,nt,nt,nt,nt,nt,nt
COc1cc2sc3cc(NCCCN4CCOCC4)ccc3c(=O)c2cc1OC,43,69*,75*,-94,-30,-463,-10,-4,-2,17,29
Cc1cccc(NC(=O)c2ccc3c(c2)OCCO3)n1,59*,78*,83*,4,1,8,12,75*,92*,89*,76*
Cc1ccc([N+](=O)[O-])cc1N/C=C1\CCc2ccccc2C1=O,9,79*,33,5,4,-56,5,1,-12,1,-5
Nc1cc(C2CCCC2)nn1-c1ccccc1,32,62*,41,-4,-4,5,38,39,77*,81*,55*
Cc1nnc(SCC(=O)NCc2ccc3c(c2)OCO3)s1,-5,-15,-3,2,-1,8,nt,nt,nt,nt,nt
